Here are results for twelve compounds from ChEMBL document CHEMBL1157618, “Noncovalent tripeptidyl benzyl- and cyclohexyl-amine inhibitors of the cysteine protease caspase-1” (J Med Chem, 2010).

pIC50, pKi: −log10 of the molar value.

Caspase-8, sequence (Q14790 217-374 limits assumed): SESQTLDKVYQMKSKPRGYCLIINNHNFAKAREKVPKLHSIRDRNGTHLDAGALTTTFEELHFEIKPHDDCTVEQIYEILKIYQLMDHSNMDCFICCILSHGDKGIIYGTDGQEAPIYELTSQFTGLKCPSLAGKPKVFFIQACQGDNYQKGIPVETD
Caspase-8, sequence (Q14790 385-479 limits assumed): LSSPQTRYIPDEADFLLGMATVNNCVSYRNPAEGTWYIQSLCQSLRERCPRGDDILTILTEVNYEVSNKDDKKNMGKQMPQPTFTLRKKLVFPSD

One assay addresses T1, Caspase-1 (Homo sapiens, UniProt P29466).
T1 sequence (P29466 whole entry): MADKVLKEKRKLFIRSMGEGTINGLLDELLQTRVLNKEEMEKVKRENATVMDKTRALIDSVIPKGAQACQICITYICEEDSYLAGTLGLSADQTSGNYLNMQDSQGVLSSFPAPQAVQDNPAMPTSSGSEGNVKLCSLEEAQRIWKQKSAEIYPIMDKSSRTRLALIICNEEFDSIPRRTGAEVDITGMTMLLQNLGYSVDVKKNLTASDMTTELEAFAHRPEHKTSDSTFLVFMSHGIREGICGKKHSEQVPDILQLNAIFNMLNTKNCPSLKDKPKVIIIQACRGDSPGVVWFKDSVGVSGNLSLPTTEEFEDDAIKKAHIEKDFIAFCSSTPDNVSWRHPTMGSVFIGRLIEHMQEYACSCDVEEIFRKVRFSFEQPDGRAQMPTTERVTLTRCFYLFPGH
Nature of the assay: Inhibition of human recombinant caspase 1. A digest of the protocol:
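Recombinant human caspase-1 stored at -80 °C as aliquots and used at 1:20 dilution; enzyme preincubated with inhibitor (Ki determinations). Substrate Ac-Trp-Glu-His-Asp-AMC, 5 μM final. AMC release followed kinetically, excitation 380 nm, emission 460 nm.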
Usually pKi stands for the negative decadic logarithm of the Ki, by convention in mol/L. As to `CC(C)[C@H](NC(=O)c1ccc2ccccc2c1)C(=O)N[C@@H](C)C(=O)N[C@H](CCCc1ccccc1)CC(=O)O`, the pKi is below 4.30.

In the case of `CC(C)[C@H](NC(=O)c1ccc2ccccc2c1)C(=O)N[C@@H](C)C(=O)N[C@@H](CC(=O)O)CN(C)C1CCCCC1`, the pKi is 6.89.

As for `CC(C)[C@H](NC(=O)c1ccc2ccccc2c1)C(=O)N[C@@H](C)C(=O)N[C@H](CNCc1ccccc1)CC(=O)O`, the pKi is 6.22.

Regarding `CC(C)[C@H](NC(=O)c1ccc2ccccc2c1)C(=O)N[C@@H](C)C(=O)N[C@H](CNCc1ccc2c(c1)OCO2)CC(=O)O`, the negative logarithm of the Ki (pKi) is 6.68.

On to `CC(C)[C@H](NC(=O)c1ccc2ccccc2c1)C(=O)N[C@@H](C)C(=O)N[C@H](CNC1CCCCC1)CC(=O)O`, for which the negative logarithm of the Ki (pKi) is 6.02.

`CC(C)[C@H](NC(=O)c1ccc2ccccc2c1)C(=O)N[C@@H](C)C(=O)N[C@H](CNCc1ccc(O)cc1)CC(=O)O`: the pKi is 5.86.

`CC(C)[C@H](NC(=O)c1ccc2ccccc2c1)C(=O)N[C@@H](C)C(=O)N[C@H](CNCc1ccccc1F)CC(=O)O`: the negative logarithm of the Ki (pKi) was 5.92.

As for `CC(C)[C@H](NC(=O)c1ccc2ccccc2c1)C(=O)N[C@@H](C)C(=O)N[C@H](CNCc1ccc(C(N)=O)cc1)CC(=O)O`, the negative logarithm of the Ki (pKi) is 5.74.

Turning to `COc1ccccc1CNC[C@H](CC(=O)O)NC(=O)[C@H](C)NC(=O)[C@@H](NC(=O)c1ccc2ccccc2c1)C(C)C`, the pKi is 6.02.

In general, pIC50 refers to the negative decadic logarithm of the IC50, by convention in mol/L. On to `CC(C)[C@H](NC(=O)c1ccc2ccccc2c1)C(=O)N[C@@H](C)C(=O)N[C@H](C=O)CC(=O)O`, for which the negative logarithm of the IC50 (pIC50) was 9.70.

Turning to `CC(C)[C@H](NC(=O)c1ccc2ccccc2c1)C(=O)N[C@@H](C)C(=O)N[C@@H](CC(=O)O)CN(C)Cc1ccccc1`, the negative logarithm of the Ki (pKi) is 5.72.

`CC(C)[C@H](NC(=O)c1ccc2ccccc2c1)C(=O)N[C@@H](C)C(=O)N[C@H](CNCc1ccccc1O)CC(=O)O`: the negative-log Ki (pKi) was 7.33.

Another assay addresses Caspase-8 (Homo sapiens, UniProt Q14790). Nature of the assay: Inhibition of caspase 8.
The compound `CC(C)[C@H](NC(=O)c1ccc2ccccc2c1)C(=O)N[C@@H](C)C(=O)N[C@H](CNCc1ccccc1O)CC(=O)O` gave a pIC50 of 4.00.
